Compounds with a hit are over-represented: about 4.5% of the library has one in this group of screens.
TAAR1 antag: human TAAR1 antagonists, primary screen, Fluo-8 calcium fluorescence, CHO RD-HGA16 cells; antagonist; actives 1.5% (n = 360,000); AID 624466, 2012; inhibition, % at 3 µM;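 active = inhibition above a per-plate cutoff, the mean inhibition of test compounds on that plate plus 3 SD, cut at about 49% in these data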;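 note: 0% = DMSO plus EC80 beta-PEA response and 100% = DMSO alone without agonist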
Target sequence (Q96RJ0 whole entry, looked up): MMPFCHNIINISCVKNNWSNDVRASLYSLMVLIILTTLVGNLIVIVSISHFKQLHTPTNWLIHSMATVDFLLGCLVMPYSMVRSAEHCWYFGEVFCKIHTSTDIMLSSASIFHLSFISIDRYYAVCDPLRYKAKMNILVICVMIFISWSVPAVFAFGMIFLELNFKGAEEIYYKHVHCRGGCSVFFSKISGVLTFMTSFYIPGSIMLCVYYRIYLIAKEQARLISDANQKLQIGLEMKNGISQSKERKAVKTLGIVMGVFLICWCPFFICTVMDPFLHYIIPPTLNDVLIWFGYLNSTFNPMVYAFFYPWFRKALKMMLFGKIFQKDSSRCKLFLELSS
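Test system: CHO RD-HGA16 cells bearing hTAAR1 | Reagent: β-PEA, EC80 | Compound dosing: 3 µM, single point | Schedule: Dye loading 75 min at 37 °C, then 30 min room temperature | Signal: Calcium fluorescence with Fluo-8 | Evaluation: Percent inhibition of PEA-evoked calcium signal, max/basal emission ratio | Control set: DMSO-only wells and EC80 β-PEA-stimulated wells | Repeats: Singlicate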
GPR7 antag: GPR7 receptor antagonists, primary screen, cell-based, fluorescence, single concentration. Neuropeptides B/W receptor type 1 (Homo sapiens), P48145. GPR7-expressing cells, fluorescence antagonist assay. inhibition, % at 4.4 µM. AID 1861, 2009. actives 1.1% (n = 290,000); in the data active = inhibition above about 16%, passing the limit was not always enough;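 note: cells stimulated with the agonist NPW; 0% = agonist with vehicle and 100% = vehicle without agonist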
Target sequence (P48145 whole entry, looked up): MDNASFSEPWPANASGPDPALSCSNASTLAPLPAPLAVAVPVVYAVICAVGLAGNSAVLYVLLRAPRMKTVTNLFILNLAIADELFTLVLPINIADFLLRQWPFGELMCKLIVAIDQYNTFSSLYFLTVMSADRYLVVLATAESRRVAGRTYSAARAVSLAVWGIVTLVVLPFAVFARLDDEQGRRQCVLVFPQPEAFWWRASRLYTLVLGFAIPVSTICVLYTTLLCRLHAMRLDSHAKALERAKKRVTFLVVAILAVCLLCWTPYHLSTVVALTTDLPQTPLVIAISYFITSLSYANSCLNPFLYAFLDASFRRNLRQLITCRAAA
OX1R antag-1: OX1R (HCRTR1) antagonists, primary screen, fluorescence, CHO/OX1R cells, Fluo-8 calcium, orexin A; Orexin/Hypocretin receptor type 1 (Homo sapiens), O43613; inhibition, % at 5 µM; Fluo-8 calcium fluorescence; actives 0.43% (n = 330,000);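 active = inhibition above its plate's threshold, mean inhibition of all tested compounds on the plate plus 3 SD, cut at about 37% in these data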;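 note: 0% = orexin A challenge wells and 100% = SB-334867-A antagonist wells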
CHO parental Ca: ATP-evoked calcium signal inhibitors, parental CHO, primary screen, counter-screen for OX1R antagonist project, cell-based, fluorescence, Fluo-8 calcium dye; parental CHO-K1, ATP-induced calcium, Fluo-8 fluorescence; inhibition, % at 5.6 µM; actives 0.63% (n = 330,000); AID 463079, 2010;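 active = inhibition above that plate's mean sample inhibition plus 3 SD, cut at about 26% in these data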;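 note: 0% = ATP-challenged DMSO wells and 100% = DMSO wells without ATP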
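Test system: untransfected parental CHO cell line. Compound: one dose, 5.6 µM nominal. Detection: intracellular calcium via Fluo-8 no-wash fluorescent dye. Measure: % inhibition. Benchmarks: ATP-challenged DMSO wells low, unchallenged DMSO wells high.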
TAAR1 agonist: human TAAR1 agonists, primary screen, Fluo-8 calcium fluorescence, CHO RD-HGA16 cells | AID 624467, 2012 | actives 0.99% (n = 360,000) | vehicle wells 0%, saturating PEA agonist 100% | Trace amine-associated receptor 1 (Homo sapiens), Q96RJ0 | activation, % at 3 µM;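 active = activation above the mean activation of all test compounds in the run plus 3 SD, cut at about 38% in these data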
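Assay system – CHO-derived RD-HGA16 cells with stable Gα16 and human TAAR1 · Compound dosing – one-point dosing at 3 µM (nominal) · Incubation – 17-24 h seeding, 75 min 37 °C dye, 30 min RT · Measured by – kinetic Fluo-8 calcium fluorescence · Control set – DMSO vehicle as 0%, PEA at EC100 as 100% · Repeats – single well for each compound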
OX1R antag-2: antagonists of human orexin 1 receptor (OX1R); Orexin/Hypocretin receptor type 1 (Homo sapiens), O43613; OX1R-expressing cells, FRET antagonist read-out; inhibition, % at 6.6 µM; actives 1.8% (n = 330,000); in the data active = inhibition mostly above about 38%, no sharp cut-off; inactive = mostly below about 40%;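 note: 0% = agonist challenge alone and 100% = reference antagonist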
An asterisk follows results filed as active; . = not tested or not shown.

SMILES | TAAR1 antag | GPR7 antag | OX1R antag-1 | CHO parental Ca | TAAR1 agonist | OX1R antag-2
Cc1ccc(NC(=O)Cn2c(=O)oc3cc(S(=O)(=O)N4CCC(C)CC4)ccc32)cc1C | 18 | -16 | -8 | 32* | -2 | 14
Cc1ccccc1-n1sc2cc(F)ccc2c1=O | 40 | -11 | 13 | 35* | 44* | 27
Cc1ccc(OCC(=O)N2CCC(C)CC2)c([N+](=O)[O-])n1 | -10 | . | -1 | -5 | -1 | 12
Clc1ccc(SCCCCN2CCNCC2)cc1 | 19 | 10 | 4 | 17 | 7 | 18
Brc1c(-c2ccccc2)nc2n1Cc1ccccc1-2 | -16 | -10 | -29 | -25 | 1 | 64*
O=C(Nc1nccs1)c1ccc2nccnc2c1 | 1 | 5 | -4 | -17 | -3 | 46*
Cc1cccc(N2CCN(C(=O)CSCc3c(C)noc3C)CC2)c1C | . | 7 | 18 | 46* | . | 30
O=C(Nc1ccccc1C(=O)NCC1CC1)c1cccs1 | -13 | . | . | . | -1 | .
CC(C)(C)OC(=O)C[C@@H]1C/C=C\C[C@@H](CC(=O)N(CCO)Cc2ccccc2)C(=O)NC[C@H](c2ccccc2)OC1=O | 63* | . | 13 | -16 | 23 | 19
COc1cc(CC(=O)OCC(=O)Nc2sccc2C(N)=O)cc(OC)c1OC | 63* | -4 | 12 | 6 | 21 | 29
O=C(Nc1cccc(-c2cn3ccccc3n2)c1)c1cccc(Cl)c1 | 21 | -18 | 82* | 73* | 25 | 93*
CN1CCN(Cc2c(O)ccc3occ(C(=O)c4ccccc4)c23)CC1 | 2 | -2 | -30 | -19 | 5 | 25
Clc1ccccc1-c1cc2nc(NCc3ccco3)ccn2n1 | 5 | . | . | . | 2 | .
Cc1ccc(-c2cnc(C(O)c3cc(C)cc(C)c3)[nH]2)cc1 (centres undefined) | 4 | . | . | . | 10 | .
Oc1cccc(O)c1O | . | . | -39 | -23 | . | 18
O=C(NCc1csc2ccccc12)Nc1cc(Cl)cc(Cl)c1 | -6 | -12 | 5 | 5 | 21 | 52*
Cc1ccc(C)c(N=Nc2ccc(O)c3ncccc23)c1 | 3 | -17 | 21 | 37* | 3 | 15
CCCCOCCCNC(=O)C[C@H]1C[C@@]2(C(=O)OC)C(=C[C@H](COCc3ccccc3)O[C@@H]2C)N(CCC2=CCCCC2)C1=O | -24 | . | . | . | -3 | .
Nc1ncnc(N)c1NC(=O)c1ccccc1 | -28 | . | . | . | 2 | .
Cc1ccc(SCCNC(=O)c2ccc(C)c(S(=O)(=O)Nc3cccc(C)c3)c2)cc1 | 38 | -12 | 30 | -7 | 10 | 38*
COc1cc(/C=N/NC(=O)c2ccncc2)ccc1O | -22 | -3 | -2 | -4 | 9 | 21
COc1ccccc1C1(CCNC(C)c2cccs2)CCOC(C(C)C)C1 (centres undefined) | -14 | 20* | -25 | -9 | 2 | 5
FC(F)(F)c1cc(Cc2nc3ccccc3n2C(CCc2ccccc2)c2nc3ccccc3[nH]2)cc(C(F)(F)F)c1 (centres undefined) | -15 | . | . | . | 2 | .
Cc1ccc(Nc2nnc(-c3ccccc3N)o2)cc1C | -32 | 7 | -25 | -13 | 3 | 17
O=C(Nc1cccnc1)c1cn(-c2ccccc2)nc1-c1cccs1 | 50* | 3 | -14 | -15 | 11 | 18
SMILES | TAAR1 antag | GPR7 antag | OX1R antag-1 | CHO parental Ca | TAAR1 agonist | OX1R antag-2
Cc1cc(N2CCCC2=O)cc(C)c1S(=O)(=O)NCCOc1ccc(C(C)(C)C)cc1 | 41 | -2 | 67* | 41* | 8 | 70*
CCOC(OCC)c1cn(Cc2ccc3c(c2)C(=O)c2ccccc2C3=O)nn1 | 1 | -5 | -15 | -9 | 0 | 76*
COC(=O)[C@]12C[C@H](CC(=O)N3CCCC3)C(=O)N(Cc3ccccc3)C1=C[C@H](C1CCCC1)O[C@@H]2C | 4 | . | . | . | -2 | .
CCCCNC(=O)c1nc(C2CCN(S(=O)(=O)c3cccc(C(F)(F)F)c3)CC2)oc1-c1cccc(C(F)(F)F)c1 | -4 | . | . | . | 0 | .
CSc1ccc(S(=O)(=O)NCC(=O)OCC(=O)N(C)Cc2ccccc2)cc1[N+](=O)[O-] | 12 | . | -22 | -9 | 4 | 51*
O=C(N/C(=C/c1ccc([N+](=O)[O-])cc1)C(=O)N1CCOCC1)c1ccco1 | -29 | 4 | -12 | -2 | 0 | 74*
C#Cc1cccc(N2C(=O)C3C4C=CC(C3C2=O)C2C(=O)N(c3cccc(C#C)c3)C(=O)C42)c1 (centres undefined) | -10 | . | . | . | 2 | .
Cc1cc(C)c(S(=O)(=O)/N=C2/C=C(Sc3ncn[nH]3)C(=O)c3ccccc32)cc1C | 45 | -14 | 0 | -6 | 30 | 63*
COC(=O)C1=C(C)N(Cc2ccccc2C(F)(F)F)C(=NCc2ccccc2)NC1c1ccc(Cl)cc1 (centres undefined) | 5 | . | . | . | 3 | .
O=[N+]([O-])c1ccc(N2CCN(c3ccccc3)CC2)nc1 | 7 | 25 | 1 | -5 | 2 | 18
Cc1noc(C)c1CSCC(=O)N1CCN(c2ccc(F)cc2)CC1 | 6 | 0 | -20 | -4 | 15 | 18
O=C(Nc1ccccc1O)c1ccc2c(c1)C(=O)N(Cc1ccco1)C2=O | 51* | -18 | . | . | 14 | .
CN(C)c1ccc(NC(=O)CN2CCN(S(=O)(=O)c3cc(Cl)ccc3Cl)CC2)cc1 | 6 | -3 | -23 | -5 | 3 | 1
Cc1ccc(S(=O)(=O)CC(O)COc2ccc(C#N)cc2)cc1 (centres undefined) | 5 | -9 | -17 | 7 | 5 | 3
Cc1ccc(C)c(NC(=S)NNc2ccc(F)cc2F)c1 | 44 | 18 | 83* | 71* | 0 | 17
CCOc1ccc(N)c(SSc2cc(OCC)ccc2N)c1 | -7 | 8 | 24 | 47* | 21 | 5
CC(=O)NC(=Cc1ccccc1)C(=O)N1CCCC1C(=O)O (centres undefined) | 3 | . | . | . | 1 | .
Cc1ccc(Oc2cc(NN3CCCCC3)c([N+](=O)[O-])cc2[N+](=O)[O-])c(Cl)c1 | -1 | 4 | -15 | -14 | 0 | 11
O=C(Cn1cnc2ccccc21)Nc1ccc(SC(F)F)cc1 | 13 | 12 | 18 | 46* | 11 | 30

Assay outcomes (PubChem)
